In ChEMBL document CHEMBL1134385, “Flexible estrogen receptor modulators: design, synthesis, and antagonistic effects in human MCF-7 breast cancer cells” (J Med Chem, 2001):

Key:
MCF7 = experiment: Antiproliferative activity against Human MCF-7 Breast cancer cell line in vitro.; format: functional, cell-based
In short: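 MCF-7 cells grown in Eagle's MEM with 10% fetal calf serum and 1% nonessential amino acids, 5% CO2. Seeded at 1.5×10^4 per well, 24 h at 37 °C, then dosed from ethanol stocks over 1 nM-100 μM (vehicle 1% v/v) for 72 h. MTT at 1 mg/mL final, 2 h in the dark, DMSO solubilization, A570. Viability relative to vehicle control; IC50 from triplicate means.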

Estrogen receptor = Estrogen receptor (Homo sapiens, UniProt Q92731+P03372); experiment: Binding affinity for estrogen receptor.; format: protein assay

CC/C(=C(\Cc1ccccc1)c1ccc(OCN(C)C)cc1)c1ccccc1
IC50 (MCF7): 21.7 µM | Ki (Estrogen receptor): 0.503 µM
